ChEMBL document CHEMBL4732173, “Easily accessed nitroquinolones exhibiting potent and selective anti-tubercular activity” (Eur J Med Chem, 2021)

Assays:
[1] = Solubility of the compound in screening media; assay type: physicochemical
[2] = Solubility of the compound in DMSO; assay type: physicochemical
Mycobacterium ulcerans = experiment: Antibacterial activity against Mycobacterium ulcerans assessed as bacterial metabolic acativity at 10 ug/ml incubated for 8 days followed by addition of Alamar blue for 3 days by Alamar blue dye based fluorescence analysis; assay type: functional; conditions: dose 10 µg/ml; time 8 day
How it was run: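 Tested in triplicate. Remaining metabolic activity (%PC) was calculated as blank-corrected fluorescence of each treated well divided by that of the untreated control.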

With O=C(NO)c1cn(Cc2cccc(Cl)c2)c2ccc([N+](=O)[O-])cc2c1=O the solubility [1] was “Soluble” and the solubility [2] was “Insoluble”.

For O=C(NO)c1cn(Cc2cccc(Br)c2)c2ccc([N+](=O)[O-])cc2c1=O, the solubility [1] was “Soluble” and the solubility [2] was “Insoluble”.

With COCCNC(=O)c1cn(Cc2cccc(F)c2)c2ccc([N+](=O)[O-])cc2c1=O the solubility [1] was “Soluble” and the solubility [2] was “Insoluble”.

In the case of N#Cc1cccc(Cn2cc(C(=O)O)c(=O)c3cc([N+](=O)[O-])ccc32)c1, the solubility [1] was “Soluble” and the solubility [2] was “Insoluble”.

With N#Cc1ccc(Cn2cc(C(=O)NCCNCCO)c(=O)c3cc([N+](=O)[O-])ccc32)cc1 the solubility [1] was “Soluble” and the solubility [2] was “Insoluble”.

With O=C(NCCOCCO)c1cn(Cc2cccc(Cl)c2)c2ccc([N+](=O)[O-])cc2c1=O the solubility [1] was “Soluble” and the solubility [2] was “Insoluble”.

With N#Cc1ccc(Cn2cc(C(=O)NCCOCCO)c(=O)c3cc([N+](=O)[O-])ccc32)cc1 the solubility [1] was “Soluble” and the solubility [2] was “Insoluble”.

For O=C(NO)c1cn(Cc2cccc(F)c2)c2ccc([N+](=O)[O-])cc2c1=O, the solubility [1] was “Soluble” and the solubility [2] was “Insoluble”.

In the case of N#Cc1cccc(Cn2cc(C(=O)NO)c(=O)c3cc([N+](=O)[O-])ccc32)c1, the solubility [1] was “Soluble” and the solubility [2] was “Insoluble”.

With O=C(NCCN1CCOCC1)c1cn(Cc2cccc(Cl)c2)c2ccc([N+](=O)[O-])cc2c1=O the solubility [1] was “Soluble” and the solubility [2] was “Insoluble”.

With COCCNC(=O)c1cn(Cc2ccc(F)cc2)c2ccc([N+](=O)[O-])cc2c1=O the Activity (Mycobacterium ulcerans) was >90%, the solubility [1] was “Soluble” and the solubility [2] was “Insoluble”.

In the case of COCCNC(=O)c1cn(Cc2cccc(Cl)c2)c2ccc([N+](=O)[O-])cc2c1=O, the Activity (Mycobacterium ulcerans) was >90%, the solubility [1] was “Soluble” and the solubility [2] was “Insoluble”.

With O=C(NCCN1CCOCC1)c1cn(Cc2cccc(Br)c2)c2ccc([N+](=O)[O-])cc2c1=O the solubility [1] was “Soluble” and the solubility [2] was “Insoluble”.

For O=C(NCCNCCO)c1cn(Cc2cccc(F)c2)c2ccc([N+](=O)[O-])cc2c1=O, the Activity (Mycobacterium ulcerans) was >90%, the solubility [1] was “Soluble” and the solubility [2] was “Insoluble”.

In the case of CCOC(=O)c1c[nH]c2c(C(F)(F)F)cc([N+](=O)[O-])cc2c1=O, the Activity (Mycobacterium ulcerans) was >90%, the solubility [1] was “Soluble” and the solubility [2] was “Insoluble”.

In the case of COCCNC(=O)c1cn(Cc2ccc(C#N)cc2)c2ccc([N+](=O)[O-])cc2c1=O, the solubility [1] was “Soluble” and the solubility [2] was “Insoluble”.

With N#Cc1cccc(Cn2cc(C(=O)NCCNCCO)c(=O)c3cc([N+](=O)[O-])ccc32)c1 the Activity (Mycobacterium ulcerans) was >90%, the solubility [1] was “Soluble” and the solubility [2] was “Insoluble”.

For O=C(NCCN1CCOCC1)c1cn(Cc2cccc(F)c2)c2ccc([N+](=O)[O-])cc2c1=O, the solubility [1] was “Soluble” and the solubility [2] was “Insoluble”.

For O=C(NCCOCCO)c1cn(Cc2ccc(F)cc2)c2ccc([N+](=O)[O-])cc2c1=O, the Activity (Mycobacterium ulcerans) was >90%, the solubility [1] was “Soluble” and the solubility [2] was “Insoluble”.

In the case of O=C(NCCOCCO)c1cn(Cc2cccc(F)c2)c2ccc([N+](=O)[O-])cc2c1=O, the solubility [1] was “Soluble” and the solubility [2] was “Insoluble”.

For N#Cc1cccc(Cn2cc(C(=O)NCCOCCO)c(=O)c3cc([N+](=O)[O-])ccc32)c1, the solubility [1] was “Soluble” and the solubility [2] was “Insoluble”.

With O=C(NCCNCCO)c1cn(Cc2ccc(F)cc2)c2ccc([N+](=O)[O-])cc2c1=O the Activity (Mycobacterium ulcerans) was >90%, the solubility [1] was “Soluble” and the solubility [2] was “Insoluble”.

For COCCNC(=O)c1cn(Cc2cccc(C#N)c2)c2ccc([N+](=O)[O-])cc2c1=O, the solubility [1] was “Soluble” and the solubility [2] was “Insoluble”.
